M5 PAM – human M5 muscarinic receptor positive allosteric modulators, primary screen, CHO-K1 cells, Fluo-8 calcium fluorescence. Muscarinic acetylcholine receptor M5 (Homo sapiens), P08912. CHO-K1 hM5, ACh EC20 PAM; 0% = ACh EC20, 100% = ACh EC100. activation, % at 3 µM. actives 0.3% (n = 360,000). AID 624038, 2012;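 active = activation above the run cutoff, the mean activation of all test compounds plus 3 SD, cut at about 18% in these data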
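system = human M5 receptor in CHO-K1 cells | compound = one concentration, 3 µM final (nominal) | schedule = Post-acetylcholine fluorescence recording 140 s | signal = Fluo-8 calcium dye fluorescence, kinetic read | benchmarks = low control EC20 acetylcholine (0%), high control EC100 acetylcholine (100%) | repeats = singlicate, one well per test compound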
CHRM4 agonist – human M4 muscarinic receptor agonists, primary screen, CHO-K1 cells, Fluo-8 calcium fluorescence; Muscarinic acetylcholine receptor M4 (Homo sapiens), P08173; CHO-K1 hM4/Gqi5; vehicle 0%, full acetylcholine response 100%; activation, % at 3 µM; actives 0.14% (n = 360,000); AID 624127, 2012;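 active = activation above the run mean over all test wells plus 3 SD, cut at about 32% in these data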;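 also: peak over basal fluorescence ratio per well then scaled between controls; 0% = DMSO wells and 100% = acetylcholine at EC100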
Target sequence (P08173 whole entry, looked up): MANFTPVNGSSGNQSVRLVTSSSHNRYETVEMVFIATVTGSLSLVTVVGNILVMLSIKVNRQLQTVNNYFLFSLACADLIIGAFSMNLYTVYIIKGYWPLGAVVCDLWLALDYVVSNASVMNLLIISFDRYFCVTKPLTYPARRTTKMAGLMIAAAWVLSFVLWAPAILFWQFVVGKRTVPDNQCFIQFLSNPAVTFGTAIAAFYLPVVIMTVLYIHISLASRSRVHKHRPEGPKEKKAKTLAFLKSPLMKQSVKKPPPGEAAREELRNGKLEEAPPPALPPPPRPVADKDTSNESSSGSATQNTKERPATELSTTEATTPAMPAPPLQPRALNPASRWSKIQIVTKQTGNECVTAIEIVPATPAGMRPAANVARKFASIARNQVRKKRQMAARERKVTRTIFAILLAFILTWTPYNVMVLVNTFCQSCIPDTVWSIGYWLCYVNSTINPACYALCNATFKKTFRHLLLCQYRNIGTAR
M4 antag – human M4 muscarinic receptor antagonists, primary screen, CHO cells, Fluo-8 calcium fluorescence | actives 0.73% (n = 360,000) | CHO-hM4 cells, ACh EC80 | inhibition, % at 3 µM;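 active = inhibition above its plate's cutoff, the mean inhibition of sample wells plus 3 SD, cut at about 27% in these data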;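 also: 0% = acetylcholine EC80 with DMSO and 100% = DMSO without agonist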
CHRM4 PAM – human M4 muscarinic receptor positive allosteric modulators, primary screen, CHO-K1 cells, Fluo-8 calcium fluorescence; activation, % at 3 µM; CHO-K1 hM4/Gqi5, ACh EC20; 0% = ACh EC20, 100% = maximal ACh; actives 0.4% (n = 360,000); AID 624126, 2012;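 active = activation above its plate's cutoff, the mean activation of sample wells plus 3 SD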
CHRM5 agonist – human M5 muscarinic receptor agonists, primary screen, CHO-K1 cells, Fluo-8 calcium fluorescence | Muscarinic acetylcholine receptor M5 (Homo sapiens), P08912 | activation, % at 3 µM | actives 0.19% (n = 360,000) | CHO-K1 hM5 cells; 0% DMSO wells, 100% maximal acetylcholine response | AID 624037, 2012;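 active = activation above the run's mean over test compounds plus 3 SD, cut at about 23% in these data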;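 also: signal is peak over basal fluorescence ratio across the kinetic read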
M5 antag – human M5 muscarinic receptor antagonists, primary screen, CHO cells, Fluo-8 calcium fluorescence. CHO-hM5 cells, ACh EC80. actives 0.59% (n = 360,000). Muscarinic acetylcholine receptor M5 (Homo sapiens), P08912. AID 624040, 2012. inhibition, % at 3 µM;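 active = inhibition above a per-plate cutoff, the mean of that plate's test compounds plus 3 SD, cut at about 27% in these data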;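 also: 0% = acetylcholine EC80 with DMSO and 100% = DMSO without agonist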
* = called active by the depositor. Most compounds without a hit are left out; they make up all but 1.8% or so of the library.

SMILES	M5 PAM	CHRM4 agonist	M4 antag	CHRM4 PAM	CHRM5 agonist	M5 antag
CN1CCC(n2nccc2N)CC1	1.6	-0.4	0.9	-0.7	-0.6	4.5
CCN(CC)c1ccc(/C=C/[N+](=O)[O-])cc1	-30.6	71.2*	28.6*	-28.0	96.2*	90.2*
CCCNC(=O)N1[C@H]2CC[C@@H]1C(C(=O)OC)=C(c1ccc(OC)c(OC)c1)C2	5.5	1.3	-2.6	0.9	-1.8	6.9
CC(C)=CCN1CC[C@@]2(C)c3cc(O)ccc3CC1C2C (stereo partly drawn)	-22.6	1.0	34.1*	-16.2	-6.5	25.3
O=C1/C(=C\c2cccnc2)N2CCC1CC2	0.5	0.9	-2.3	-6.5	-3.7	11.2
Clc1ccc(OCC#CCN2CCCCCC2)cc1	-30.3	0.3	33.4*	-22.6	-14.8	35.3*
N#Cc1ccccc1Cn1cc(C(=O)c2cccs2)c2ccccc21	-16.8	0.3	-13.0	-4.7	-2.6	6.3
Cc1ccc(-n2c(=S)[nH]c3ccc(C)cc3c2=O)cc1	6.9	0.1	-23.1	3.6	-2.6	4.7
O=C(c1cccs1)c1cn(Cc2ccccc2Cl)c2ccccc12	21.2*	-1.1	-1.2	22.2	-1.9	-6.9
O=S(=O)(NC1CN2CCC1CC2)c1ccc(Cl)cc1 (stereo not drawn)	-2.7	0.6	0.9	0.2	-7.2	17.0
CCc1nc2ccc(Br)cc2c(=O)n1-c1ccccc1C(F)(F)F	-3.5	0.8	4.5	-2.2	-6.9	-0.8
C(=NC12CN3CN(CN(C3)C1)C2)c1cccnc1	14.2	0.7	3.4	19.3*	-0.3	-2.9
O=c1[nH]c(=S)n(CCC2=CCCCC2)c(O)c1C=NCCCn1ccnc1	-19.1	-1.4	28.5*	-19.3	-8.0	9.7
C=C1C(C)C2C(Cc3ccccc3)NC(=O)C23C(OC(C)=O)C=CC(C)(O)CC(C)CC=CC3C1O (stereo not drawn)	21.0*	1.6	-19.1	7.3	4.3	-12.3
O=C1NC(=O)N(Cc2ccc(F)cc2)C(=O)/C1=C\c1ccoc1	-12.8	7.3	-10.2	0.1	25.1*	12.0
O=C(CCCN1CCC2(CC1)C(=O)NCN2c1ccccc1)c1ccc(F)cc1	-21.0	135.2*	98.7*	-20.0	80.9*	96.3*
CCOc1cc2c(cc1OCC)-n1cccc1C(c1c(O)cccc1OC)NC2 (stereo not drawn)	-2.2	2.3	-13.6	3.7	-2.9	13.7
CCC(CO)(C(=O)OC1CC2CCC(C1)N2C)c1ccccc1 (stereo not drawn)	-32.8	0.6	99.6*	-17.3	-16.3	99.2*
CCN(C=C1CC2C3CC=C4CC(O)CCC4(C)C3CCC2(C)C1=O)CC (stereo not drawn)	0.8	1.8	4.5	7.0	3.2	-12.3
COc1ccc(-c2cc(-c3ccccc3)[n+](C)c(-c3ccccc3)c2)cc1	-9.7	0.5	10.4	-7.8	-9.9	22.9
COC1=C(C)C(=O)C2=C(C1=O)C(CO)N1C(C#N)C3CC4C(C1C2N1CCOC41)N3C (stereo not drawn)	1.7	0.7	-3.7	2.8	0.6	11.1
CCC(=NCc1ccco1)c1c(O)n(-c2ccc(OC)cc2)c(=O)[nH]c1=O	-6.9	0.6	-5.4	3.7	6.5	9.8
CCC(=NCc1ccco1)c1c(O)n(-c2ccc(Cl)cc2)c(=O)[nH]c1=O	26.1*	0.6	-11.1	2.5	11.3	7.5
COC(=O)C12CCc3c(ccc4cc(OC)ccc34)C1=CC(=O)C2 (stereo not drawn)	3.0	5.6	-1.3	-0.6	-1.7	-2.3
OC(c1ccccc1)(c1ccccc1)C1CN2CCC1CC2 (stereo not drawn)	-22.5	1.2	75.0*	-21.1	-11.7	99.2*
SMILES	M5 PAM	CHRM4 agonist	M4 antag	CHRM4 PAM	CHRM5 agonist	M5 antag
CC(C)(C)N1CC(C(=O)c2ccccc2)C1c1ccccc1 (stereo not drawn)	-7.9	-0.9	1.6	-5.1	-11.7	5.5
CCN1CCN(c2nc3c(c(=O)[nH]2)CCCC3)CC1	7.1	-0.1	-1.3	25.9*	1.7	-6.8
O=c1[nH]c2ccccc2n1C1CCN(C(c2cccs2)c2nnnn2Cc2ccccc2)CC1 (stereo not drawn)	-9.3	9.5	14.2	-5.2	2.1	6.7
CC1CCCCN1CC(O)c1c[nH]c2ccccc12 (stereo not drawn)	3.8	0.8	0.0	2.7	-3.9	5.0
O=c1[nH]c2ccccc2n1C1CCN(C(CCc2ccccc2)c2nnnn2Cc2ccccc2)CC1 (stereo not drawn)	-14.3	19.5	21.1	-8.0	8.8	6.0
Nc1cccc(SC2CC(=O)N(c3ccc(Cl)cc3C(=O)c3ccccc3)C2=O)c1 (stereo not drawn)	-5.9	1.5	-8.7	-0.3	-1.5	27.3*
CC1CN2C(=O)C1(c1ccccc1)C(=O)NC2=S (stereo not drawn)	-1.1	0.2	2.5	-0.8	0.5	0.7
C[N+](C)(C)CCOC(=O)CBr	-15.1	0.8	-8.5	0.4	36.6*	-1.0
CN1C2CCC1CC(OC(c1ccccc1)c1ccccc1N)C2 (stereo not drawn)	-18.6	0.1	100.3*	-18.7	-0.9	99.5*
CCOc1cccc(CNCCc2c(C)[nH]c3ccc(OC(F)(F)F)cc23)c1O	-14.6	43.3*	29.2*	-11.7	23.6*	42.3*
O=C1C2CC(CN3CCCCC23)C2CCCCN12 (stereo not drawn)	0.8	1.1	-14.1	6.3	0.8	2.6
CCCCCn1c(=O)c(C(=O)NC(C)c2ccccc2)c(O)c2ccccc21 (stereo not drawn)	1.1	0.0	9.8	-3.6	0.3	-0.8
O=C1C2CCCN2C(c2cccnc2)N1c1ccc(Cl)cc1 (stereo not drawn)	3.2	0.5	0.5	29.7*	-2.4	-7.1
COc1ccc(NS(=O)(=O)c2ccc(OCC(=O)N3CCN(C)CC3)cc2)cc1Cl	-2.8	3.0	-10.0	0.6	-4.2	-3.0
